Measurements published in ChEMBL document CHEMBL4145441, “Discovery of N-(5-((5-chloro-4-((2-(isopropylsulfonyl)phenyl)amino)pyrimidin-2-yl)amino)-4-methoxy-2-(4-methyl-1,4-diazepan-1-yl)phenyl)acrylamide (CHMFL-ALK/EGFR-050) as a potent ALK/EGFR dual kinase inhibitor capable of overcoming a variety of ALK/EGFR associated drug resistant mutants in NSCLC” (Eur J Med Chem, 2017).
pIC50: −log10 of the molar value. The source made the active and inactive calls. No cut-off for these calls is given here.

Key:
[1] = MRT (0 to t) in Sprague-Dawley rat at 1 mg/kg, iv; assay type: ADME, organism-based; details: in vivo
Outline: (§1)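 Pharmacokinetics in rats given a single dose either intravenously at 1 mg/kg or orally at 10 mg/kg. Plasma parameters derived include AUC0-t, AUC0-∞, MRT(0-t), Cmax, Tmax, T1/2 and oral F (%).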

NCI-H1975 [2] = assay: Growth inhibition of human NCI-H1975 cells after 72 hrs by CellTiter-Glo assay; assay type: functional; details: NCI-H1975, 72 h
Outline: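 Antiproliferative GI50 against H1975 and H3122 cells; each GI50 value obtained from triplicate testing.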

[3] = Antiproliferative activity against CHO cells after 72 hrs by CellTiter-Glo assay; assay type: cell-based, Cricetulus griseus; details: chinese hamster
[4] = target: T1, Epidermal growth factor receptor (Homo sapiens, UniProt P00533); assay: Inhibition of EGFR phosphorylation at Y1068 in human NCI-H1975 cells at 30 nM after 4 hrs by immunoblotting method; assay type: cell-based
T1 sequence (P00533 whole entry): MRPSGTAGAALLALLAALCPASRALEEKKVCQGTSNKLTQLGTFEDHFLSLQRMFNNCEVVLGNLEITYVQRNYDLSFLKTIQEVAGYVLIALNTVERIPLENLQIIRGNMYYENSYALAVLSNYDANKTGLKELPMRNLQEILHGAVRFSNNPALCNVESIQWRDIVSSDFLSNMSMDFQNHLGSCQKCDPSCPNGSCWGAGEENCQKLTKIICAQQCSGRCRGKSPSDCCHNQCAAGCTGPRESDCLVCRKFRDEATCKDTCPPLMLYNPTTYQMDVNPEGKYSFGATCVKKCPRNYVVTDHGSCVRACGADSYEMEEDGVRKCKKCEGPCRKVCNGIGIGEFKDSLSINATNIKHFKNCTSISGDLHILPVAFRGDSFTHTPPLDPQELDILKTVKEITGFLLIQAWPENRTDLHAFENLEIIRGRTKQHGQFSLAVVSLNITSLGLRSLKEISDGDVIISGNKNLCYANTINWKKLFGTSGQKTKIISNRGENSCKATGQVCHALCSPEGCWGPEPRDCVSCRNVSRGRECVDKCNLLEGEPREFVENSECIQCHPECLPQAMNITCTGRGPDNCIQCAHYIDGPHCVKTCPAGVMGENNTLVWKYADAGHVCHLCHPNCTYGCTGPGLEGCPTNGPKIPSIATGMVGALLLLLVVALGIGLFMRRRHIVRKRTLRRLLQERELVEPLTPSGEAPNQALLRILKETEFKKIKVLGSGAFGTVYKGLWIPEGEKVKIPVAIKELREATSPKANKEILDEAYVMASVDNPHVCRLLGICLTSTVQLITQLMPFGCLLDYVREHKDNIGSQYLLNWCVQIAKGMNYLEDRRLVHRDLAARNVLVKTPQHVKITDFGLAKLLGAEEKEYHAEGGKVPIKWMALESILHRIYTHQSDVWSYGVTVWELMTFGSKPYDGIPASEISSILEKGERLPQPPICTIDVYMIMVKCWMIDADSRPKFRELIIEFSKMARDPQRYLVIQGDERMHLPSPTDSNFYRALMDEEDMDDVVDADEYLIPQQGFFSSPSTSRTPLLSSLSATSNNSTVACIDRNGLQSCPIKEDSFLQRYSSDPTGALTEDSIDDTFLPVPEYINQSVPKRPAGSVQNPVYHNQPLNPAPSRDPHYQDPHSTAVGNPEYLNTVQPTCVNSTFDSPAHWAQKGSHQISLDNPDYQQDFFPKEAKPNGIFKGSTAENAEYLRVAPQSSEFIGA

NCI-H3122 [5] = assay: Antitumor activity against human NCI-H3122 cells xenografted in po dosed nu/nu mouse assessed as decrease in cell proliferation administered for 28 days by Ki67 staining-based immunohistochemical analysis; assay type: functional, organism-based
[6] = Half life in Sprague-Dawley rat at 1 mg/kg, iv; assay type: ADME, organism-based; details: in vivo
Outline: (§2)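 Rats dosed once intravenously at 1 mg/kg or orally at 10 mg/kg. Plasma exposure parameters derived: AUC0-t, AUC0-∞, MRT(0-t), Cmax, Tmax, T1/2 and oral bioavailability (F%). Values reported as mean ± spread.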

[7] = target: ALK tyrosine kinase receptor (Homo sapiens, UniProt Q9UM73, C1156Y); assay: Inhibition of recombinant human N-terminal GST/His6-fused ALK C1156Y mutant expressed in Sf9 insect cells using Tyr 1 peptide as substrate after 1 hr by Z-LYTE assay
Chain of ALK tyrosine kinase receptor (Homo sapiens, UniProt Q9UM73, C1156Y) (Q9UM73 19-1620 C1156Y limits assumed): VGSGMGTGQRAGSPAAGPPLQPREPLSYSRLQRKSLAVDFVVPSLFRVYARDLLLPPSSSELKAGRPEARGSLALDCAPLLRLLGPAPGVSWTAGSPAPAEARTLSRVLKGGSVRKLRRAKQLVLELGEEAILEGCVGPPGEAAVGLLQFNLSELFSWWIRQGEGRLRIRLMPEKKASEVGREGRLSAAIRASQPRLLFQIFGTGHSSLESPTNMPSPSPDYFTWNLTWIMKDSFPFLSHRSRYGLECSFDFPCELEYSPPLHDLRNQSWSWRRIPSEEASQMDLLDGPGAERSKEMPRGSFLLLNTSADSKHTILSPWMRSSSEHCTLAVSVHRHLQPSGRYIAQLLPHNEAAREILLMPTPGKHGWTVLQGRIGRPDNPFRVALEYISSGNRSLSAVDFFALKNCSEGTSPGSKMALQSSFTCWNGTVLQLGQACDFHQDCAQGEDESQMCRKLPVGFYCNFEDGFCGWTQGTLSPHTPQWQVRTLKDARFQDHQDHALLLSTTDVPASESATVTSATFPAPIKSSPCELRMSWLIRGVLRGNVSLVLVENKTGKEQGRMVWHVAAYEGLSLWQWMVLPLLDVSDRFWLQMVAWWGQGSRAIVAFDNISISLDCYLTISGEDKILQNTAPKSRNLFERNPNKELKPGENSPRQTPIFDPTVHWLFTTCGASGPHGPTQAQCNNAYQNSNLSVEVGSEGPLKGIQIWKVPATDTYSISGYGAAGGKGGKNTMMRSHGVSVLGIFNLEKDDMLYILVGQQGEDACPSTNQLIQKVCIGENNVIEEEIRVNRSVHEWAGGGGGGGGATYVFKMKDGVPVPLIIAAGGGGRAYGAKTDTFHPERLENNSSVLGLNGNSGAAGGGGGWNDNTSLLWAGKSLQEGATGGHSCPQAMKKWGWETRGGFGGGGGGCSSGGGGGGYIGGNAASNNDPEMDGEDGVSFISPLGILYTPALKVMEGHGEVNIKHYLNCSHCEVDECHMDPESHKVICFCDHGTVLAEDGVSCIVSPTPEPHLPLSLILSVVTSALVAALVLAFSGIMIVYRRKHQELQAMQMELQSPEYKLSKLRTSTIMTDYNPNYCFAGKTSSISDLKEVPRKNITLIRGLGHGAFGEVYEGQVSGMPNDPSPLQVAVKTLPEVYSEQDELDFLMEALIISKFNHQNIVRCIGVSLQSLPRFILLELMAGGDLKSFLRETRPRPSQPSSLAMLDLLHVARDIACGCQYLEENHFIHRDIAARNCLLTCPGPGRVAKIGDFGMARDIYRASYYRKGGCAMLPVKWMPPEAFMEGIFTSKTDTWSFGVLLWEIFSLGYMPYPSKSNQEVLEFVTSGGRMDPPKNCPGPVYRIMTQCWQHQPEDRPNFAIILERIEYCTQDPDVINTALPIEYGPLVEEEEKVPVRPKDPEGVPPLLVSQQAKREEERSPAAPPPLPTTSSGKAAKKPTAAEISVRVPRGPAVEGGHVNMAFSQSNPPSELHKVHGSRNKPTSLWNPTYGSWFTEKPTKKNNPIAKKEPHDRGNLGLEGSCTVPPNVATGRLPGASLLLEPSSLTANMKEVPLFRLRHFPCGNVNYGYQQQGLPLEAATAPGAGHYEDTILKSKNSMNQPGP

[8] = Cmax in Sprague-Dawley rat at 10 mg/kg, po; assay type: ADME, organism-based; parameters: dose 10 mg/kg, route oral; details: in vivo; outline: as §2
[9] = target: T2, ALK tyrosine kinase receptor (Homo sapiens, UniProt Q9UM73); assay: Inhibition of ALK in human NCI-H3122 cells harboring EML4-fused ALK assessed as reduction in ALK-induced ERK phosphorylation at Thr202/Tyr204 residues up to 3 uM after 2 hrs by immunoblot method; assay type: cell-based
T2 sequence (Q9UM73 19-1620 limits assumed): as the sequence (Q9UM73 19-1620 C1156Y limits assumed) above, with Y1138C counted along it

NCI-H1975 [10] = assay: Antitumor activity against human NCI-H1975 cells xenografted in po dosed nu/nu mouse assessed as decrease in cell proliferation administered for 21 days by Ki67 staining-based immunohistochemical analysis
PC-9 [11] = assay: Cell cycle arrest in human PC9 cells assessed as accumulation at G0/G1 phase at 0.03 to 1 uM after 24 hrs by propidium iodide/RNase staining-based flow cytometry; assay type: functional
[12] = tested on: Epidermal growth factor receptor (Homo sapiens), P00533 [T790M]; assay: Inhibition of TEL-fused EGFR T790M mutant (unknown origin) expressed in mouse BAF3 cells assessed as decrease in cell proliferation after 72 hrs by CellTiter-Glo assay; assay type: cell-based
Chain of Epidermal growth factor receptor (Homo sapiens), P00533 [T790M] (P00533 whole entry T790M, the tested form may be a part): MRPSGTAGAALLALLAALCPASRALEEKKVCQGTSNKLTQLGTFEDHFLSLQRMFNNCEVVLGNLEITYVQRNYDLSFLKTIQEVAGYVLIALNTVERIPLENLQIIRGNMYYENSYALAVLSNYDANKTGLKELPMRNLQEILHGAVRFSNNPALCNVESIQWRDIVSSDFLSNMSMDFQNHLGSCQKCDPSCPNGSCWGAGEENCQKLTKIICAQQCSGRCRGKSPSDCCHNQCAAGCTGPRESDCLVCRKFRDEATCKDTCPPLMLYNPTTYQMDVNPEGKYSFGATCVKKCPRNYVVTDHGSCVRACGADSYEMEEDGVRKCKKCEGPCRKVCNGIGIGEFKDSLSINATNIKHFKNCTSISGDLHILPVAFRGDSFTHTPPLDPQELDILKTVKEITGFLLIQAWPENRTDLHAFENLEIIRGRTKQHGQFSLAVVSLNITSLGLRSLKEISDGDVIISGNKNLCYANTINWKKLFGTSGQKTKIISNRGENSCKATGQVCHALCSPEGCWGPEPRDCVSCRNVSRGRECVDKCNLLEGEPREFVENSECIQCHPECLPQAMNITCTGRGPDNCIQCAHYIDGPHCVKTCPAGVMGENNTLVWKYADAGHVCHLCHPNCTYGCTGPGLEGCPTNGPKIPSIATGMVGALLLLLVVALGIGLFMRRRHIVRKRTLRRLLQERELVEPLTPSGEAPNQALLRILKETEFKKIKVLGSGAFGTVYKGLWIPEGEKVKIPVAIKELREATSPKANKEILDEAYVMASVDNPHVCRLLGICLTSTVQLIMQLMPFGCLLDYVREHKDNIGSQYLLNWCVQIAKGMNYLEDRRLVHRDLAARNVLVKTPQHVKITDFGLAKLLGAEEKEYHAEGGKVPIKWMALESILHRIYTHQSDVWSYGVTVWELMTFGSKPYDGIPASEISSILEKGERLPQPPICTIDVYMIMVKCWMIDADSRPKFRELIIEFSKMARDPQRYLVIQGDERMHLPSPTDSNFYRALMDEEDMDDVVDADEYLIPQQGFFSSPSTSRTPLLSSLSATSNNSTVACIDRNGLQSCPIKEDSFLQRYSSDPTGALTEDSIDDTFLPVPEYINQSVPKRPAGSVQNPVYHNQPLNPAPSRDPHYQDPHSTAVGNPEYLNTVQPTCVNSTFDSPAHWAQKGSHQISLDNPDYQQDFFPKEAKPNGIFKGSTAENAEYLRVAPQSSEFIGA

[13] = target: T1, Epidermal growth factor receptor; assay: Inhibition of EGFR in human A549 cells assessed as reduction in EGF-induced STAT3 phosphorylation at Tyr705 residue up to 3 uM after 4 hrs by immunoblotting method; assay type: cell-based
Homo sapiens = species: Homo sapiens; assay: Selectivity index, ratio of IC50 for recombinant human wild-type His-tagged EGFR to IC50 for recombinant human GST-tagged EGFR L858R/T790M mutant
[14] = Cmax in Sprague-Dawley rat at 1 mg/kg, iv; assay type: ADME, organism-based; parameters: dose 1 mg/kg, route intravenous; details: in vivo; outline: as §2
A549 [15] = assay: Cell cycle arrest in human A549 cells assessed as accumulation at G0/G1 phase at 0.03 to 1 uM after 24 hrs by propidium iodide/RNase staining-based flow cytometry; assay type: functional
NCI-H3122 [16] = assay: Antitumor activity against human NCI-H3122 cells xenografted in po dosed nu/nu mouse assessed as tumor growth inhibition administered for 28 days; assay type: functional, organism-based
[17] = Tmax in Sprague-Dawley rat at 10 mg/kg, po; assay type: ADME, organism-based; details: in vivo; outline: as §1
[18] = Tmax in Sprague-Dawley rat at 1 mg/kg, iv; assay type: ADME, organism-based; details: in vivo; outline: as §1
PC-9 [19] = assay: Induction of apoptosis in human PC9 cells assessed as increase in cleaved caspase-3 expression level at 300 nM to 1 uM after 24 hrs by Western blot method; assay type: functional, cell-based
[20] = target: Epidermal growth factor receptor (Homo sapiens, UniProt P00533, T790M); assay: Inhibition of recombinant human GST-tagged EGFR T790M mutant expressed in Baculovirus expression system using Tyr 4 peptide as substrate after 1 hr in presence of ATP by Z-LYTE assay
NCI-H3122 [21] = assay: Induction of apoptosis in human NCI-H3122 cells xenografted in po dosed nu/nu mouse administered for 28 days by DAB-chromogen-based TUNEL assay; assay type: functional, organism-based
A549 [22] = assay: Induction of apoptosis in human A549 cells assessed as increase in cleaved PARP expression level up to 1 uM after 24 hrs by Western blot method; assay type: functional, cell-based
NCI-H2122 = assay: Antiproliferative activity against human NCI-H2122 cells harboring wild-type EGFR after 72 hrs by CellTiter-Glo assay; assay type: functional; details: NCI-H2122, 72 h
NCI-H3122 [23] = assay: Antitumor activity against human NCI-H3122 cells xenografted in nu/nu mouse assessed as tumor growth inhibition at 20 mg/kg, po qd administered for 28 days; assay type: functional; details: 672 h, read-out: TGI
[24] = target: T2, ALK tyrosine kinase receptor
NCI-H3122 [25] = assay: Antitumor activity against human NCI-H3122 cells xenografted in nu/nu mouse assessed as tumor growth inhibition at 40 mg/kg, po qd administered for 28 days; assay type: functional; details: 672 h, read-out: TGI
NCI-H2228 = assay: Antiproliferative activity against human NCI-H2228 cells harboring EML4-fused ALK varian3 after 72 hrs by CellTiter-Glo assay; assay type: functional; details: NCI-H2228, 72 h
A549 [26] = assay: Induction of apoptosis in human A549 cells assessed as increase in cleaved caspase-3 expression level up to 1 uM after 24 hrs by Western blot method; assay type: functional, cell-based
NCI-H1975 [27] = assay: Antitumor activity against human NCI-H1975 cells xenografted in po dosed nu/nu mouse assessed as tumor growth inhibition administered for 21 days
[28] = tested on: Epidermal growth factor receptor (Homo sapiens), P00533 [C797S]; assay: Inhibition of TEL-fused EGFR C797S mutant (unknown origin) expressed in mouse BAF3 cells assessed as decrease in cell proliferation after 72 hrs by CellTiter-Glo assay; assay type: cell-based
NCI-H1975 [29] = assay: Induction of apoptosis in human NCI-H1975 cells xenografted in po dosed nu/nu mouse administered for 21 days by DAB-chromogen-based TUNEL assay
[30] = target: Epidermal growth factor receptor (Homo sapiens, UniProt P00533, L858R); assay: Inhibition of recombinant human GST-tagged EGFR L858R mutant expressed in Baculovirus expression system using Tyr 4 peptide as substrate after 1 hr in presence of ATP by Z-LYTE assay

## C=CC(=O)Nc1cc(Nc2ncc(Cl)c(Nc3ccccc3S(=O)(=O)C(C)C)n2)c(OC)cc1N1CCCN(C)CC1
[1]
  MRT last: 56.8 min
NCI-H1975 [2]
  GI50: 15 nM
[3]
  GI50 at 72 h: 1800 nM
[4]
  inhibition: Active
NCI-H3122 [5]
  Activity: Dose-dependent effect
[6]
  half-life: 59.5 min
[7]
  pIC50: 9.00
[8]
  Cmax: 283 ng/mL
[9]
  inhibition: Active
NCI-H1975 [10]
  Activity: Dose-dependent effect
PC-9 [11]
  Activity: Active
[12]
  GI50: 8 nM
[13]
  inhibition: inactive
Homo sapiens
  Ratio IC50: 20 to 30
[14]
  Cmax: 1490 ng/mL
A549 [15]
  Activity: inactive
NCI-H3122 [16]
  TGI: Dose-dependent effect
[17]
  Tmax: 240 min
[18]
  Tmax: 1.02 min
PC-9 [19]
  Activity: Active
[20]
  pIC50: 8.41
NCI-H3122 [21]
  Activity: Dose-dependent effect
A549 [22]
  Activity: inactive
NCI-H2122
  GI50: 1800 nM
NCI-H3122 [23]
  inhibition in vivo at 20 mg/kg: 68.3%
[24]
  GI50: 1 nM
NCI-H3122 [25]
  inhibition in vivo at 40 mg/kg: 78.4%
NCI-H2228
  GI50: 28 nM
A549 [26]
  Activity: inactive
NCI-H1975 [27]
  TGI: Dose-dependent effect
[28]
  GI50: 230 nM
NCI-H1975 [29]
  Activity: Dose-dependent effect
[30]
  pIC50: 7.08
